For experiment [1], the system named is Malme-3M. The experiment can be described thus: Growth inhibition of human MALME-3M cells overexpressing calcium-binding protein S100B after 4 days by SYBR green assay. The class given is functional, cell-based. The method, boiled down: (§1)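 MALME-3M melanoma cells, stable hairpin-vector lines with scrambled control siRNA (high S100B) or S100B knockdown siRNA (clone #7), grown in IMDM with 20% FBS, neomycin omitted during assay. Seeded in 384-well plates and grown 24 h at 37 °C, 5% CO2. Compound added, DMSO in controls, then 4 days incubation. Lysed with 1.2% Igepal plus SYBR Green I (1:10,000) for 24 h. Fluorescence read at 485/520 nm as a DNA/cell-number measure, and IC50 derived.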

The subject of experiment [2] is Malme-3M. The experiment can be described thus: Growth inhibition of human MALME-3M cells transfected with S100B siRNA after 4 days by SYBR green assay. It is filed as functional, cell-based. In a few lines: as §1
Experiment [3] is described as follows: Binding affinity to rat/bovine recombinant S100B expressed in Escherichia coli [HMS174(DE3)strain] by NMR spectroscopy.
Experiment [4] in a line: Destabilization of rat/bovine S100B assessed as change in melting temperature by differential scanning calorimetry. In a few lines:
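DSC on S100B dialyzed into 5 mM HEPES pH 7.2, 15 mM NaCl, 10 mM CaCl2, 0.5 mM TCEP, at 40-50 µM per monomer. Compound prepared in dialysis buffer, 200 µM final. Buffer reference scans subtracted and data normalized to protein concentration. Apparent Tm taken from peak maxima, compared against ligand-free S100B.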
(DSC measures the heat that a sample takes up or gives off during a temperature scan.)

Experiment [5] in a line: Binding affinity to rat/bovine recombinant S100B at weaker site expressed in Escherichia coli [HMS174(DE3)strain] by NMR spectroscopy.
Experiment [6] can be described thus: Binding affinity to rat/bovine recombinant S100B at tight site expressed in Escherichia coli [HMS174(DE3)strain] by NMR spectroscopy.
[7] abbreviates: Homo sapiens, Malme-3M, 96 h, read-out: IC50.

Usually IC50 stands for the midpoint of a concentration-inhibition curve. In general, Kd refers to the concentration at which binding is half-saturated. `N=C(N)c1ccc(OCCCCCCOc2ccc(C(=N)N)cc2)cc1` [HEXAMIDINE]: the IC50 result in the experiment with Malme-3M [1] (malme-3m) and with Malme-3M [2] (malme-3m) was “Not Active” each time. For the same molecule, the Kd result in experiment [3] is recorded as “Not Active”.
As usually defined, the ΔTm is the shift of the melting midpoint relative to a reference. On to `N=C(N)c1ccc(OCCCCCCCOc2ccc(C(=N)N)cc2)cc1` [HEPTAMIDINE], for which the IC50 with Malme-3M [1] (setting [7]) came out at 4.2 µM; with Malme-3M [2] (setting [7]), 6.8 µM. In addition, the ΔTm in experiment [4] amounted to 18.3 °C. Also, in experiment [3] (read-out: Kd), the Kd came to 6.9 µM.
Consider `N=C(N)c1ccc(OCCCCCOc2ccc(C(=N)N)cc2)cc1` [PENTAMIDINE], for which the values for the IC50 with Malme-3M [1] (setting [7]) and with Malme-3M [2] (setting [7]) were 10.2 µM and 12.2 µM, respectively. For the same molecule, in experiment [4], the shift in melting temperature (ΔTm) came out at 1 °C. For the same molecule, the Kd is 40 µM in experiment [5] and 0.13 µM in experiment [6].

The record behind these values is ChEMBL document CHEMBL2203086, “Structure-Based Discovery of a Novel Pentamidine-Related Inhibitor of the Calcium-Binding Protein S100B” (ACS Med Chem Lett, 2012).
